biological target: Butyrylcholinesterase (Rattus norvegicus, UniProt Q9JKC1); assay: (§1) Inhibition of BuChE in Wistar rat plasma using acetylthiocholine iodide as substrate after 0.5 hrs by Ellman's method
Sequence (Q9JKC1 whole entry): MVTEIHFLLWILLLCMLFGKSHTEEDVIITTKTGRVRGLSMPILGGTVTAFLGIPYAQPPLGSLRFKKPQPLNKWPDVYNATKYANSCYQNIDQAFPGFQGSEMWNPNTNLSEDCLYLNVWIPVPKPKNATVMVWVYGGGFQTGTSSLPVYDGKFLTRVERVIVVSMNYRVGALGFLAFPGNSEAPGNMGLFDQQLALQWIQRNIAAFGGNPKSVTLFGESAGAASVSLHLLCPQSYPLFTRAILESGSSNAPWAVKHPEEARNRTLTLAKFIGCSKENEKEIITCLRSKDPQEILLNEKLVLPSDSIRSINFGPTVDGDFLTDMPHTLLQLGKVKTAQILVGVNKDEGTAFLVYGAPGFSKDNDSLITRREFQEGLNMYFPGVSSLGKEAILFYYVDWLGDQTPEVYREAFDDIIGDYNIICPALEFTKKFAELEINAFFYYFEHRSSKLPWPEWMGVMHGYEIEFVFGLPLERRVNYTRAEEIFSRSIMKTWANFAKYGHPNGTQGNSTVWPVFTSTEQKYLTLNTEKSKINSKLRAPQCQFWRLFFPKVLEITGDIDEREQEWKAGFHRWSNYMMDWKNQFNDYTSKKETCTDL

| Structure (SMILES) | IC50 [µM] |
| --- | --- |
| C=CC[C@]12CCN(C)[C@@H]1N(C)c1ccc(OC(=O)Nc3ccccc3)cc12 | > 100 |
| C=C[C@@]12CCN(C)[C@@H]1N(C)c1ccc(OC(=O)Nc3ccccc3)cc12 | 41.9 |
| CC[C@]12CCN(C)[C@@H]1N(C)c1ccc(OC(=O)Nc3ccccc3)cc12 | 36.2 |
| CCC(C)(C)[C@@]12CCN(C)[C@@H]1N(C)c1ccc(OC(=O)Nc3ccccc3)cc12 | > 100 |
| CN1CC[C@@]2(C)c3cc(OC(=O)Nc4ccccc4)ccc3N(C)C12 (stereo partly specified) | 30 |
| C=CCC12CCN(C)C1N(C)c1ccc(OC(=O)Nc3ccccc3)cc12 (racemic) | > 100 |
| C=CCC12CCN(C)C1N(C)c1ccc(OC(=O)Nc3ccc(C(C)C)cc3)cc12 (racemic) | > 10 |
| C=CCC12CCN(C)C1N(C)c1ccc(OC(=O)Nc3ccc(Br)cc3)cc12 (racemic) | > 10 |
| C=CCC12CCN(C)C1N(C)c1ccc(OC(=O)Nc3ccc(F)cc3)cc12 (racemic) | > 100 |
| C=CCC12CCN(C)C1N(C)c1ccc(OC(=O)Nc3ccccc3F)cc12 (racemic) | 87.3 |
| CCCC12CCN(C)C1N(C)c1ccc(OC(=O)Nc3ccccc3)cc12 (racemic) | > 100 |
| C=CC12CCN(C)C1N(C)c1ccc(OC(=O)Nc3ccccc3)cc12 (racemic) | > 30 |
| CCC12CCN(C)C1N(C)c1ccc(OC(=O)Nc3ccccc3)cc12 (racemic) | 30 |
| CCC(C)(C)C12CCN(C)C1N(C)c1ccc(OC(=O)Nc3ccccc3)cc12 (racemic) | > 100 |
| C=CCC12CC(=O)N(C)C1N(C)c1ccc(OC(=O)Nc3ccccc3)cc12 (racemic) | 65.3 |
| CNC(=O)Oc1ccc2c(c1)[C@]1(C)CCN(C)[C@@H]1N2C [PHYSOSTIGMINE] | 0.0584 |

biological target: Butyrylcholinesterase (Rattus norvegicus) (UniProt Q9JKC1); assay: as §1
Sequence (Q9JKC1 as listed by the source): as the sequence (Q9JKC1 whole entry) above

| Structure (SMILES) | inhibition |
| --- | --- |
| C=CC[C@]12CCN(C)[C@@H]1N(C)c1ccc(OC(=O)Nc3ccccc3)cc12 | Dose-dependent effect |
| C=C[C@@]12CCN(C)[C@@H]1N(C)c1ccc(OC(=O)Nc3ccccc3)cc12 | Dose-dependent effect |
| CC[C@]12CCN(C)[C@@H]1N(C)c1ccc(OC(=O)Nc3ccccc3)cc12 | Dose-dependent effect |
| CCC(C)(C)[C@@]12CCN(C)[C@@H]1N(C)c1ccc(OC(=O)Nc3ccccc3)cc12 | Dose-dependent effect |
| CN1CC[C@@]2(C)c3cc(OC(=O)Nc4ccccc4)ccc3N(C)C12 (stereo partly specified) | Dose-dependent effect |
| C=CCC12CCN(C)C1N(C)c1ccc(OC(=O)Nc3ccccc3)cc12 (racemic) | Dose-dependent effect |
| C=CCC12CCN(C)C1N(C)c1ccc(OC(=O)Nc3ccc(C(C)C)cc3)cc12 (racemic) | Dose-dependent effect |
| C=CCC12CCN(C)C1N(C)c1ccc(OC(=O)Nc3ccc(Br)cc3)cc12 (racemic) | Dose-dependent effect |
| C=CCC12CCN(C)C1N(C)c1ccc(OC(=O)Nc3ccc(F)cc3)cc12 (racemic) | Dose-dependent effect |
| C=CCC12CCN(C)C1N(C)c1ccc(OC(=O)Nc3ccccc3F)cc12 (racemic) | Dose-dependent effect |
| CCCC12CCN(C)C1N(C)c1ccc(OC(=O)Nc3ccccc3)cc12 (racemic) | Dose-dependent effect |
| C=CC12CCN(C)C1N(C)c1ccc(OC(=O)Nc3ccccc3)cc12 (racemic) | Dose-dependent effect |
| CCC12CCN(C)C1N(C)c1ccc(OC(=O)Nc3ccccc3)cc12 (racemic) | Dose-dependent effect |
| CCC(C)(C)C12CCN(C)C1N(C)c1ccc(OC(=O)Nc3ccccc3)cc12 (racemic) | Dose-dependent effect |
| C=CCC12CC(=O)N(C)C1N(C)c1ccc(OC(=O)Nc3ccccc3)cc12 (racemic) | Dose-dependent effect |
| CNC(=O)Oc1ccc2c(c1)[C@]1(C)CCN(C)[C@@H]1N2C [PHYSOSTIGMINE] | Dose-dependent effect |

organism: Rattus norvegicus; assay: Selectivity ratio of IC50 for BuChE in Wistar rat plasma to IC50 for AChE in Wistar rat brain homogenate; format: tissue-based

| Structure (SMILES) | Ratio IC50 |
| --- | --- |
| C=CC[C@]12CCN(C)[C@@H]1N(C)c1ccc(OC(=O)Nc3ccccc3)cc12 | > 79 |
| C=C[C@@]12CCN(C)[C@@H]1N(C)c1ccc(OC(=O)Nc3ccccc3)cc12 | 65 |
| CC[C@]12CCN(C)[C@@H]1N(C)c1ccc(OC(=O)Nc3ccccc3)cc12 | 97 |
| CCC(C)(C)[C@@]12CCN(C)[C@@H]1N(C)c1ccc(OC(=O)Nc3ccccc3)cc12 | > 11 |
| CN1CC[C@@]2(C)c3cc(OC(=O)Nc4ccccc4)ccc3N(C)C12 (stereo partly specified) | 1100 |
| C=CCC12CCN(C)C1N(C)c1ccc(OC(=O)Nc3ccccc3)cc12 (racemic) | > 27 |
| C=CCC12CCN(C)C1N(C)c1ccc(OC(=O)Nc3ccc(F)cc3)cc12 (racemic) | > 23 |
| C=CCC12CCN(C)C1N(C)c1ccc(OC(=O)Nc3ccccc3F)cc12 (racemic) | 25 |
| CCCC12CCN(C)C1N(C)c1ccc(OC(=O)Nc3ccccc3)cc12 (racemic) | > 27 |
| C=CC12CCN(C)C1N(C)c1ccc(OC(=O)Nc3ccccc3)cc12 (racemic) | > 40 |
| CCC12CCN(C)C1N(C)c1ccc(OC(=O)Nc3ccccc3)cc12 (racemic) | 76 |
| CCC(C)(C)C12CCN(C)C1N(C)c1ccc(OC(=O)Nc3ccccc3)cc12 (racemic) | > 5.4 |
| C=CCC12CC(=O)N(C)C1N(C)c1ccc(OC(=O)Nc3ccccc3)cc12 (racemic) | 14 |

biological target: T1, Acetylcholinesterase (Rattus norvegicus, UniProt P37136); assay: (§2) Inhibition of AChE in Wistar rat brain homogenate using acetylthiocholine iodide as substrate after 0.5 hrs by Ellman's method; format: tissue-based
T1 sequence (P37136 whole entry): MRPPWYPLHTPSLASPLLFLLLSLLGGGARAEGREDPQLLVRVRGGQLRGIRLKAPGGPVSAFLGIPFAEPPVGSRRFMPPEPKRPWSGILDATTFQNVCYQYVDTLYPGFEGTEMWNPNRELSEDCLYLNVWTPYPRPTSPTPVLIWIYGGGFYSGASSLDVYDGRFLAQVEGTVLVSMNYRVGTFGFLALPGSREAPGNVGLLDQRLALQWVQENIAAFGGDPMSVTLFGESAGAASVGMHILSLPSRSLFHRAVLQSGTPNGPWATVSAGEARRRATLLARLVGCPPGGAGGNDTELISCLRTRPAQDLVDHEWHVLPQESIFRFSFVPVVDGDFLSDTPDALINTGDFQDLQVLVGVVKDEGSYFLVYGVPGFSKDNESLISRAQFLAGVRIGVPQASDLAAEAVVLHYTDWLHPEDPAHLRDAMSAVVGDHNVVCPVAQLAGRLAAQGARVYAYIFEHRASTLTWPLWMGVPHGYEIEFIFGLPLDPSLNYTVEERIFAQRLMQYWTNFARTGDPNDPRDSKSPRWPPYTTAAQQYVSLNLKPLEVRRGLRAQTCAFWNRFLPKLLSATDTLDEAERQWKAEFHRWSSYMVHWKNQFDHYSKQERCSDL
Summary of the method: (§3)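 Male Wistar ST rats (8–10 weeks old). Inhibitor is preincubated with homogenate (3:10 v/v) for 0.5 h at 37 °C. Ellman assay in 0.1 M phosphate with DTNB (10 mM stock) and acetylthiocholine (75 mM stock). A412 is recorded for 2 min at 25 °C, and the last-minute change gives activity. Four dose-response curves.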

| Structure (SMILES) | IC50 [µM] |
| --- | --- |
| C=CC[C@]12CCN(C)[C@@H]1N(C)c1ccc(OC(=O)Nc3ccccc3)cc12 | 1.26 |
| C=C[C@@]12CCN(C)[C@@H]1N(C)c1ccc(OC(=O)Nc3ccccc3)cc12 | 0.644 |
| CC[C@]12CCN(C)[C@@H]1N(C)c1ccc(OC(=O)Nc3ccccc3)cc12 | 0.373 |
| CCC(C)(C)[C@@]12CCN(C)[C@@H]1N(C)c1ccc(OC(=O)Nc3ccccc3)cc12 | 9.5 |
| CN1CC[C@@]2(C)c3cc(OC(=O)Nc4ccccc4)ccc3N(C)C12 (stereo partly specified) | 0.0283 |
| C=CCC12CCN(C)C1N(C)c1ccc(OC(=O)Nc3ccccc3)cc12 (racemic) | 3.77 |
| C=CCC12CCN(C)C1N(C)c1ccc(OC(=O)Nc3ccc(C(C)C)cc3)cc12 (racemic) | > 10 |
| C=CCC12CCN(C)C1N(C)c1ccc(OC(=O)Nc3ccc(Br)cc3)cc12 (racemic) | > 10 |
| C=CCC12CCN(C)C1N(C)c1ccc(OC(=O)Nc3ccc(F)cc3)cc12 (racemic) | 4.36 |
| C=CCC12CCN(C)C1N(C)c1ccc(OC(=O)Nc3ccccc3F)cc12 (racemic) | 3.55 |
| CCCC12CCN(C)C1N(C)c1ccc(OC(=O)Nc3ccccc3)cc12 (racemic) | 3.66 |
| C=CC12CCN(C)C1N(C)c1ccc(OC(=O)Nc3ccccc3)cc12 (racemic) | 0.749 |
| CCC12CCN(C)C1N(C)c1ccc(OC(=O)Nc3ccccc3)cc12 (racemic) | 0.397 |
| CCC(C)(C)C12CCN(C)C1N(C)c1ccc(OC(=O)Nc3ccccc3)cc12 (racemic) | 18.4 |
| C=CCC12CC(=O)N(C)C1N(C)c1ccc(OC(=O)Nc3ccccc3)cc12 (racemic) | 4.73 |

biological target: T2, Acetylcholinesterase (Rattus norvegicus) (UniProt P37136); assay: as §2; format: tissue-based; summary of the method: as §3
T2 sequence (whole entry): T1 sequence (P37136 whole entry)

| Structure (SMILES) | inhibition |
| --- | --- |
| C=CC[C@]12CCN(C)[C@@H]1N(C)c1ccc(OC(=O)Nc3ccccc3)cc12 | Dose-dependent effect |
| C=C[C@@]12CCN(C)[C@@H]1N(C)c1ccc(OC(=O)Nc3ccccc3)cc12 | Dose-dependent effect |
| CC[C@]12CCN(C)[C@@H]1N(C)c1ccc(OC(=O)Nc3ccccc3)cc12 | Dose-dependent effect |
| CCC(C)(C)[C@@]12CCN(C)[C@@H]1N(C)c1ccc(OC(=O)Nc3ccccc3)cc12 | Dose-dependent effect |
| CN1CC[C@@]2(C)c3cc(OC(=O)Nc4ccccc4)ccc3N(C)C12 (stereo partly specified) | Dose-dependent effect |
| C=CCC12CCN(C)C1N(C)c1ccc(OC(=O)Nc3ccccc3)cc12 (racemic) | Dose-dependent effect |
| C=CCC12CCN(C)C1N(C)c1ccc(OC(=O)Nc3ccc(C(C)C)cc3)cc12 (racemic) | Dose-dependent effect |
| C=CCC12CCN(C)C1N(C)c1ccc(OC(=O)Nc3ccc(Br)cc3)cc12 (racemic) | Dose-dependent effect |
| C=CCC12CCN(C)C1N(C)c1ccc(OC(=O)Nc3ccc(F)cc3)cc12 (racemic) | Dose-dependent effect |
| C=CCC12CCN(C)C1N(C)c1ccc(OC(=O)Nc3ccccc3F)cc12 (racemic) | Dose-dependent effect |
| CCCC12CCN(C)C1N(C)c1ccc(OC(=O)Nc3ccccc3)cc12 (racemic) | Dose-dependent effect |
| C=CC12CCN(C)C1N(C)c1ccc(OC(=O)Nc3ccccc3)cc12 (racemic) | Dose-dependent effect |
| CCC12CCN(C)C1N(C)c1ccc(OC(=O)Nc3ccccc3)cc12 (racemic) | Dose-dependent effect |
| CCC(C)(C)C12CCN(C)C1N(C)c1ccc(OC(=O)Nc3ccccc3)cc12 (racemic) | Dose-dependent effect |
| C=CCC12CC(=O)N(C)C1N(C)c1ccc(OC(=O)Nc3ccccc3)cc12 (racemic) | Dose-dependent effect |
| CNC(=O)Oc1ccc2c(c1)[C@]1(C)CCN(C)[C@@H]1N2C [PHYSOSTIGMINE] | Dose-dependent effect |

From ChEMBL document CHEMBL2057067, “Synthesis of phenserine analogues and evaluation of their cholinesterase inhibitory activities” (Bioorg Med Chem, 2012)
